Assay results taken from PubChem BioAssay.
Calls of active or inactive are those of the source.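 Rule for the calls: active = potentiation averaged over duplicate wells exceeding buffer-only control mean by more than 3 SD; inactive = the rest.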

Molecular target: Potassium voltage-gated channel subfamily KQT member 1 (Homo sapiens) (UniProt P51787)
Assay: enhancement of KCNQ1 channel thallium flux – FluxOR thallium flux, CHO cells, duplicates, confirmation (AID 493007);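 for outcome: cells depolarized by a potassium plus thallium sulfate stimulus after compound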
Details: KCNQ1 cell line, FluxOR thallium flux fluorescence, at 10 µM; hits give high values, % of reference activator effect, buffer zero
How it was run: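 Material: KCNQ1-expressing CHO cell line; Incubation: FluxOR dye loading 90 min, compound exposure 20 min, room temperature; Detection: FluxOR Tl+ flux fluorescence, 10 s baseline plus 110 s recording; Read-out: percent activation between buffer and R-L3 responses; Control set: buffer-only wells as 0% and R-L3 activator as 100%; Replication: duplicate wells per compound.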

Chain of Potassium voltage-gated channel subfamily KQT member 1 (Homo sapiens) (P51787 whole entry, looked up): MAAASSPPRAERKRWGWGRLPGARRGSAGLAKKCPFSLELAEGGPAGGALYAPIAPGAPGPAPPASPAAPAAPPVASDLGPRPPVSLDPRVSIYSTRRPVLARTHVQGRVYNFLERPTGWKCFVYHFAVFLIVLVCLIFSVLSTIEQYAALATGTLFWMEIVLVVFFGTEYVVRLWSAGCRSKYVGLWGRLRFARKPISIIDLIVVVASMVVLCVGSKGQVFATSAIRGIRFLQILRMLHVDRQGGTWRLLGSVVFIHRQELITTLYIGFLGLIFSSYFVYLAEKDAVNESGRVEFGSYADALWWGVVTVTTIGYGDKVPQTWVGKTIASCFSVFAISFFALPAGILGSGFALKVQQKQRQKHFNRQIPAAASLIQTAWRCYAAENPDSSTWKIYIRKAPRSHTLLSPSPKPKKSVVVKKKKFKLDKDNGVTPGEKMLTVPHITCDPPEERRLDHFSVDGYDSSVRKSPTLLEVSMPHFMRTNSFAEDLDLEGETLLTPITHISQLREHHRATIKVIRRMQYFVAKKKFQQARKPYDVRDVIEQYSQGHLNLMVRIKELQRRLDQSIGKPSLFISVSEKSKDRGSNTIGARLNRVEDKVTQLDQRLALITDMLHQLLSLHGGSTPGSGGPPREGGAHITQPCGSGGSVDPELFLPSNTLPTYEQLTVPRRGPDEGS

| Structure (SMILES) | outcome | potentiation |
| --- | --- | --- |
| Cc1ccc(O)c(C(=O)CC(=O)c2ccc(Cl)cc2)c1 | inactive | – |
| Cc1sc2nc(C(C)C)nc(SCC(=O)NCc3ccco3)c2c1C | – | 85.5% (active) |
| O=C(NC(=S)Nc1ccccc1)c1csnn1 | – | 260% (active) |
| CS(=O)(=O)NN1C(=O)c2ccccc2NC1c1ccccc1F (stereo not given) | – | 32.5% (active) |
| Cc1ccc(N=Nc2ccc(O)c3ncccc23)cc1C | – | 24.5% (active) |
| CC(=O)CC1(OC(C)=O)C(=O)N(C)c2ccccc21 (stereo not given) | inactive | – |
| CCN(CC)C(=S)NC(=O)c1ccc(Cl)cc1Cl | – | 50% (active) |
| COc1ccccc1C(=O)Nc1ccnn1C1CCN(CCCC2CCCC2)CC1 | inactive | – |
| CCC(CC)C1=NN2C(=N)/C(=C\c3cc(C)n(-c4cccc(C)c4)c3C)C(=O)N=C2S1 | inactive | – |
| Cc1ccc(OCC(=O)NNC(=S)NC(=O)c2cccs2)c(C)c1 | – | 76.5% (active) |
| Cc1ccc(-c2csc3nc[nH]c(=S)c23)cc1 | – | 124% (active) |
| O=Cc1cc2ccccc2nc1SCCCF | inactive | – |
| Cc1c(Cl)cccc1NC(=O)Cn1c(CCC(=O)O)ccc1-c1ccccc1 | inactive | – |
| Cc1cccc(NC(=S)NC(=O)c2ccc(Br)o2)c1C | inactive | – |
| COc1ccc(-c2cc(C(=O)Nc3c(Cl)cc(Cl)cc3Cl)c3ccccc3n2)cc1OC | inactive | – |
| Cc1cccc(-c2nnc(NC(=O)c3ccc(Cl)cc3)o2)c1 | – | 30% (active) |
| COc1ccc2[nH]c3c(c2c1)CCNC3C1CC=C(C)CC1 (stereo not given) | inactive | – |
| COc1ccc(S(=O)(=O)NCCOc2ccccc2)cc1OC | inactive | – |
| Cc1onc(-c2ccccc2)c1C(=O)N1CCN(S(=O)(=O)c2ccc(OC(F)(F)F)cc2)CC1 | inactive | – |
| O=C(NC(=S)Nc1ccc(N2CCCCC2)cc1)c1cccs1 | – | 74.5% (active) |

| Structure (SMILES) | outcome | potentiation |
| --- | --- | --- |
| O=C(Nc1nnc(-c2ccc3c(c2)CCCC3)o1)c1ccccc1Cl | – | 83% (active) |
| COc1ccc(-c2csc(N(CCCN(C)C)C(=O)c3ccccc3Cl)n2)cc1 | inactive | – |
| CN(C)CCNc1ncnc2c1sc1nc(N3CCCC3)c3c(c12)CC(C)(C)OC3 | – | 32% (active) |
| COc1cccc2sc(Nc3nnc(-c4ccccc4Cl)o3)nc12 | – | 112% (active) |
| Cc1ccc(-c2nc3ncccc3o2)cc1NC(=O)c1cccnc1 | inactive | – |
| O=c1c2c(-c3ccco3)csc2nc(SCc2cn3cccnc3n2)n1-c1ccccc1 | inactive | – |
| O=C(NNC(=O)c1ccc2ccccc2c1O)c1cccs1 | inactive | – |
| CC(C)(C)c1ccc2c(c1)OC(C(=O)N/N=C\c1ccccn1)CO2 (stereo not given) | inactive | – |
| COc1ccc(C(=O)Nc2ccnn2C2CCN(Cc3ccncc3)CC2)cc1 | inactive | – |
| CC1=C(C)/C(=N\OS(=O)(=O)c2ccccc2)C=CC1=O | inactive | – |
| C/C(=N\NC(=O)C1COc2ccccc2O1)c1ccc(N2CCOCC2)cc1 (stereo not given) | inactive | – |
| Nc1nonc1C(=O)NCCN=Cc1cc(Cc2ccccc2)cc(Br)c1O | inactive | – |
| CC1CCc2c(sc(NS(=O)(=O)c3ccccc3)c2C(=O)OC(C)C)C1 (stereo not given) | – | 156% (active) |
| O=C(Cn1c(=O)c2c(ncn2Cc2ccccc2)n(Cc2ccccc2)c1=O)N1CCc2ccccc21 | inactive | – |
| Fc1ccc(COc2ccc(Br)cc2CNCc2ccncc2)cc1 | inactive | – |
| Cc1nc2c(c3c1[nH]c1ccccc13)C(=O)CC(C)(C)C2 | inactive | – |
| O=C(NN=C1c2ccccc2-c2ccccc21)c1cccc(Br)c1 | – | 42.5% (active) |
| COc1cc(Br)cc(C=Nc2cccc(C(F)(F)F)c2)c1O | inactive | – |
| O=C(NNC(=S)NC(=O)c1ccco1)c1ccc(F)cc1 | – | 69% (active) |
| O=C(Nc1nnc(-c2ccco2)o1)c1cccc(Cl)c1 | inactive | – |
